Data: ChEMBL document CHEMBL1149771, “Antimicrobial studies of 2,4-dichloro-5-fluorophenyl containing oxadiazoles” (2008)
Values after ≈ are worked out from the molar mass of the structure shown.

What was measured:
Format in all cases: functional
Staphylococcus aureus [1] = test: Antibacterial activity against Staphylococcus aureus ATCC 25923 at 37 degC after 24 hrs by broth dilution method; conditions: ATCC 25923, 24 h
In short: (§1)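 Broth dilution MIC. Nutrient broth held two-fold serial dilutions of compound and was inoculated with about 5 × 10⁵ c.f.u. of actively dividing bacteria. Cultures ran 24 h at 37 °C, with growth checked visually and spectrophotometrically. MIC was the lowest concentration arresting growth. Ciprofloxacin was the standard.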

Pseudomonas aeruginosa [2] = test: Antibacterial activity against Pseudomonas aeruginosa ATCC 27853 at 37 degC after 24 hrs by disc diffusion method
In short: (§2)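 Disc diffusion on nutrient agar. Plates were spread with 1–2 × […] c.f.u./ml inoculum (0.5 McFarland). Sterile 6.25 mm filter-paper discs were soaked in a known concentration of compound and placed on the agar. Plates were inverted and incubated 24 h at 37 °C. Inhibition zones (mm) were read against solvent and growth controls, with ciprofloxacin as reference.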

Candida albicans [3] = test: Antifungal activity against Candida albicans at 35 degC after 48 hrs
In short: (§3)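 Fungicidal endpoint (MFC). 0.1 ml from each broth-dilution tube was spread on agar plates and c.f.u. counted after 48 h at 35 °C. MFC was the lowest concentration killing 99.9% of the inoculum.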

Candida albicans [4] = test: Antifungal activity against Candida albicans at 35 degC after 48 hrs by broth dilution method
In short: (§4)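 Fungal MIC by broth dilution. Two-fold serial dilutions of compound in nutrient broth were inoculated with about 1.6 × 10⁴–6 × 10⁴ c.f.u./ml. Incubation was 48 h at 35 °C. MIC was the lowest concentration arresting fungal growth.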

[5] = test system: Trichophyton mentagrophytes; test: Antifungal activity against Trichophyton mentagrophytes at 37 degC after 3 to 4 days by agar dilution method; conditions: in the assay text read “agar diffusion method” for “agar dilution method”
In short: (§5)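 Agar well diffusion for fungi, compounds in DMSO. Sabouraud agar was adjusted to pH 5.7 and lawned with a saline spore suspension (a loopful in 3 ml). Plates were dried 1 h at 37 °C, then wells were punched. Incubation was 3–4 days at 37 °C, with controls in triplicate. Inhibition zones were measured against controls, with griseofulvin as standard.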

Staphylococcus aureus [6] = test: Antibacterial activity against Staphylococcus aureus ATCC 25923 at 37 degC after 24 hrs by disc diffusion method; in short: as §2
Escherichia coli [7] = test: Antibacterial activity against Escherichia coli ATCC 25922 at 37 degC after 24 hrs by disc diffusion method; in short: as §2
Klebsiella pneumoniae [8] = test: Antibacterial activity against Klebsiella pneumoniae ATCC 25922 at 35 degC after 18 to 24 hrs; conditions: recultured, in the assay text read “Klebsiella pneumoniae (recultured)” for “Klebsiella pneumoniae ATCC 25922”
In short: (§6)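 Bactericidal endpoint (MBC) taken from the broth-dilution MIC tubes. 0.1 ml from each tube was spread on agar plates and c.f.u. counted after 18–24 h. MBC was the lowest concentration completely killing the bacteria.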

Talaromyces marneffei [9] = test: Antifungal activity against Penicillium marneffei at 35 degC after 48 hrs; in short: as §3
Talaromyces marneffei [10] = test: Antifungal activity against Penicillium marneffei at 37 degC after 3 to 4 days by agar […] method; in short: as §5
Klebsiella pneumoniae [11] = test: Antibacterial activity against Klebsiella pneumoniae ATCC 25922 at 37 degC after 24 hrs by disc diffusion method; in short: as §2
Escherichia coli [12] = test: Antibacterial activity against Escherichia coli ATCC 25922 at 35 degC after 18 to 24 hrs; in short: as §6
Klebsiella pneumoniae [13] = test: Antibacterial activity against Klebsiella pneumoniae ATCC 25922 at 37 degC after 24 hrs by broth dilution method; conditions: recultured, in the assay text read “Klebsiella pneumoniae (recultured)” for “Klebsiella pneumoniae ATCC 25922”; in short: as §1
[14] = test system: Trichophyton mentagrophytes; test: Antifungal activity against Trichophyton mentagrophytes at 35 degC after 48 hrs by broth dilution method; in short: as §4
Aspergillus fumigatus [15] = test: Antifungal activity against Aspergillus fumigatus at 35 degC after 48 hrs; in short: as §3
Staphylococcus aureus [16] = test: Antibacterial activity against Staphylococcus aureus ATCC 25923 at 35 degC after 18 to 24 hrs; in short: as §6
Aspergillus fumigatus [17] = test: Antifungal activity against Aspergillus fumigatus at 37 degC after 3 to 4 days by agar […] method; in short: as §5
Aspergillus fumigatus [18] = test: Antifungal activity against Aspergillus fumigatus at 35 degC after 48 hrs by broth dilution method; in short: as §4
Pseudomonas aeruginosa [19] = test: Antibacterial activity against Pseudomonas aeruginosa ATCC 27853 at 35 degC after 18 to 24 hrs; in short: as §6
[20] = test system: Trichophyton mentagrophytes; test: Antifungal activity against Trichophyton mentagrophytes at 35 degC after 48 hrs; in short: as §3
Talaromyces marneffei [21] = test: Antifungal activity against Penicillium marneffei at 35 degC after 48 hrs by broth dilution method; in short: as §4
Pseudomonas aeruginosa [22] = test: Antibacterial activity against Pseudomonas aeruginosa ATCC 27853 at 37 degC after 24 hrs by broth dilution method; conditions: ATCC 27853, 24 h; in short: as §1
Candida albicans [23] = test: Antifungal activity against Candida albicans at 37 degC after 3 to 4 days by agar dilution method; conditions: for Activity: in the assay text read “agar diffusion method” for “agar dilution method”; in short: as §5
Escherichia coli [24] = test: Antibacterial activity against Escherichia coli ATCC 25922 at 37 degC after 24 hrs by broth dilution method; conditions: ATCC 25922, 24 h; in short: as §1

Row | SMILES | MIC (Staphylococcus aureus [1]) | MIC (Candida albicans [4]) | MIC (Klebsiella pneumoniae [13]) | MIC [14] | MIC (Aspergillus fumigatus [18]) | MIC (Talaromyces marneffei [21]) | MIC (Pseudomonas aeruginosa [22]) | MIC (Escherichia coli [24]) | inhibition zone (IZ) (Pseudomonas aeruginosa [2]) | MFC (Candida albicans [3]) | inhibition zone (IZ) [5] | inhibition zone (IZ) (Staphylococcus aureus [6]) | inhibition zone (IZ) (Escherichia coli [7]) | MBC (Klebsiella pneumoniae [8]) | MFC (Talaromyces marneffei [9]) | MBC (Escherichia coli [12]) | MFC (Aspergillus fumigatus [15]) | MBC (Staphylococcus aureus [16]) | MBC (Pseudomonas aeruginosa [19]) | MFC [20] | other results
1 | Cc1ccc(OCc2nnc(-c3cc(F)c(Cl)cc3Cl)o2)cc1 | 6.25 µg/mL (≈ 17.7 µM) | 6.25 µg/mL (≈ 17.7 µM) | 12.5 µg/mL (≈ 35.4 µM) | 6.25 µg/mL (≈ 17.7 µM) | 6.25 µg/mL (≈ 17.7 µM) | 6.25 µg/mL (≈ 17.7 µM) | 6.25 µg/mL (≈ 17.7 µM) | 6.25 µg/mL (≈ 17.7 µM) | 32 mm | 6.25 µg/mL (≈ 17.7 µM) | 24 mm | 22 mm | 25 mm | 25 µg/mL (≈ 70.8 µM) | 12.5 µg/mL (≈ 35.4 µM) | 6.25 µg/mL (≈ 17.7 µM) | 12.5 µg/mL (≈ 35.4 µM) | 12.5 µg/mL (≈ 35.4 µM) | 12.5 µg/mL (≈ 35.4 µM) | 6.25 µg/mL (≈ 17.7 µM) | inhibition zone (IZ) (Talaromyces marneffei [10]): 18 mm; inhibition zone (IZ) (Klebsiella pneumoniae [11]): 18 mm; inhibition zone (IZ) (Aspergillus fumigatus [17]): 26 mm; inhibition zone (IZ) (Candida albicans [23]): 27 mm
2 | Cc1cc(Cl)ccc1OCc1nnc(-c2cc(-c3cc(F)c(Cl)cc3Cl)nc3ccccc23)o1 | 6.25 µg/mL (≈ 12.1 µM) | > 100 µg/mL | > 100 µg/mL | 6.25 µg/mL (≈ 12.1 µM) | 12.5 µg/mL (≈ 24.3 µM) | > 100 µg/mL | 12.5 µg/mL (≈ 24.3 µM) | > 100 µg/mL | 12 mm | > 100 µg/mL | 19 mm | 17 mm |  | > 100 µg/mL | > 100 µg/mL | > 100 µg/mL | 50 µg/mL (≈ 97.1 µM) | 25 µg/mL (≈ 48.6 µM) | 50 µg/mL (≈ 97.1 µM) | 12.5 µg/mL (≈ 24.3 µM) | Activity (Escherichia coli [7]): >100 µg/mL; Activity (Talaromyces marneffei [10]): >100 µg/mL; Activity (Klebsiella pneumoniae [11]): >100 µg/mL; inhibition zone (IZ) (Aspergillus fumigatus [17]): 12 mm; Activity (Candida albicans [23]): >100 µg/mL
3 | Fc1cc(-c2cc(-c3nnc(COc4ccc(Cl)cc4)o3)c3ccccc3n2)c(Cl)cc1Cl | 6.25 µg/mL (≈ 12.5 µM) | 12.5 µg/mL (≈ 25 µM) | 12.5 µg/mL (≈ 25 µM) | 6.25 µg/mL (≈ 12.5 µM) | 6.25 µg/mL (≈ 12.5 µM) | 6.25 µg/mL (≈ 12.5 µM) | 6.25 µg/mL (≈ 12.5 µM) | 6.25 µg/mL (≈ 12.5 µM) | 32 mm | 50 µg/mL (≈ 99.9 µM) | 15 mm | 19 mm | 25 mm | 25 µg/mL (≈ 49.9 µM) | 12.5 µg/mL (≈ 25 µM) | 6.25 µg/mL (≈ 12.5 µM) | 25 µg/mL (≈ 49.9 µM) | 12.5 µg/mL (≈ 25 µM) | 25 µg/mL (≈ 49.9 µM) | 12.5 µg/mL (≈ 25 µM) | inhibition zone (IZ) (Talaromyces marneffei [10]): 20 mm; inhibition zone (IZ) (Klebsiella pneumoniae [11]): 18 mm; inhibition zone (IZ) (Aspergillus fumigatus [17]): 16 mm; inhibition zone (IZ) (Candida albicans [23]): 12 mm

Now from value to compound, other results behind:

Row | MIC (Staphylococcus aureus [1]) | MIC (Candida albicans [4]) | MIC (Klebsiella pneumoniae [13]) | MIC [14] | MIC (Aspergillus fumigatus [18]) | MIC (Talaromyces marneffei [21]) | MIC (Pseudomonas aeruginosa [22]) | MIC (Escherichia coli [24]) | SMILES | inhibition zone (IZ) (Pseudomonas aeruginosa [2]) | MFC (Candida albicans [3]) | inhibition zone (IZ) [5] | inhibition zone (IZ) (Staphylococcus aureus [6]) | inhibition zone (IZ) (Escherichia coli [7]) | MBC (Klebsiella pneumoniae [8]) | MFC (Talaromyces marneffei [9]) | MBC (Escherichia coli [12]) | MFC (Aspergillus fumigatus [15]) | MBC (Staphylococcus aureus [16]) | MBC (Pseudomonas aeruginosa [19]) | MFC [20] | other results
4 | > 100 µg/mL | > 100 µg/mL | > 100 µg/mL | > 100 µg/mL | 12.5 µg/mL (≈ 24.3 µM) | 12.5 µg/mL (≈ 24.3 µM) | 6.25 µg/mL (≈ 12.1 µM) | 12.5 µg/mL (≈ 24.3 µM) | Cc1cc(OCc2nnc(-c3cc(-c4cc(F)c(Cl)cc4Cl)nc4ccccc34)o2)ccc1Cl | 26 mm | > 100 µg/mL |  |  | 17 mm | > 100 µg/mL | 50 µg/mL (≈ 97.1 µM) | 25 µg/mL (≈ 48.6 µM) | 25 µg/mL (≈ 48.6 µM) | > 100 µg/mL | 25 µg/mL (≈ 48.6 µM) | > 100 µg/mL | Activity [5]: >100 µg/mL; Activity (Staphylococcus aureus [6]): >100 µg/mL; inhibition zone (IZ) (Talaromyces marneffei [10]): 12 mm; Activity (Klebsiella pneumoniae [11]): >100 µg/mL; inhibition zone (IZ) (Aspergillus fumigatus [17]): 15 mm; Activity (Candida albicans [23]): >100 µg/mL
5 | 12.5 µg/mL (≈ 26 µM) | > 100 µg/mL | 12.5 µg/mL (≈ 26 µM) | 6.25 µg/mL (≈ 13 µM) | > 100 µg/mL | 12.5 µg/mL (≈ 26 µM) | 25 µg/mL (≈ 52 µM) | 25 µg/mL (≈ 52 µM) | Cc1ccc(OCc2nnc(-c3cc(-c4cc(F)c(Cl)cc4Cl)nc4ccccc34)o2)cc1 | 8 mm | > 100 µg/mL | 17 mm | 15 mm | 10 mm | 25 µg/mL (≈ 52 µM) | 25 µg/mL (≈ 52 µM) | 50 µg/mL (≈ 104 µM) | > 100 µg/mL | 100 µg/mL (≈ 208 µM) | 50 µg/mL (≈ 104 µM) | 6.25 µg/mL (≈ 13 µM) | inhibition zone (IZ) (Talaromyces marneffei [10]): 15 mm; inhibition zone (IZ) (Klebsiella pneumoniae [11]): 15 mm; Activity (Aspergillus fumigatus [17]): >100 µg/mL; Activity (Candida albicans [23]): >100 µg/mL
